Experimental findings from ChEMBL document CHEMBL3621189, “Identification of non-peptidic cysteine reactive fragments as inhibitors of cysteine protease rhodesain” (Bioorg Med Chem Lett, 2015) are described below.

The source made the active and inactive calls. The rule behind the calls is not given here. A value given as a limit tells only on which side of the number the result lay.

Assay [1] has as its system Trypanosoma brucei brucei. In words: Antitrypanosomal activity against Trypanosoma brucei brucei 427 assessed as growth inhibition after 24 hrs by Alamar Blue assay. It counts as functional, organism-based. As to conditions: Trypanosoma brucei, 427, 24 h. (The colour change of resazurin is a common sign of viable cells or microbes.)
A further assay deals with HepG2. Description: Cytotoxicity against human HepG2 cells after 72 hrs by MTT assay. Particulars: HepG2, 72 h. The class given is cell-based.
Assay [2] addresses Rhodesain (Trypanosoma brucei rhodesiense) (UniProt Q95PM0). Description: Time-dependent inhibition of Trypanosoma brucei rhodesiense Rhodesain expressed in Pichia pastoris using Z-Phe-Arg-AMC as substrate assessed as ratio of Kinact to Ki preincubated for 30 mins followed by substrate addition measured for 7 mins by fluorescence assay.
For assay [3] the target is unchanged. In words: Inhibition of Trypanosoma brucei rhodesiense Rhodesain expressed in Pichia pastoris using Z-Phe-Arg-AMC as substrate at 10 uM preincubated for 30 mins followed by substrate addition by fluorescence assay relative to control. In a few lines:
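Single-concentration enzymatic screen of a 200-member cysteine-reactive electrophilic fragment library at 10 μM against rhodesain, scored as percent inhibition. Actives were retested at 10 μM in a confirmatory enzymatic assay.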

Chain of Rhodesain (Trypanosoma brucei rhodesiense) (Q95PM0 1-450): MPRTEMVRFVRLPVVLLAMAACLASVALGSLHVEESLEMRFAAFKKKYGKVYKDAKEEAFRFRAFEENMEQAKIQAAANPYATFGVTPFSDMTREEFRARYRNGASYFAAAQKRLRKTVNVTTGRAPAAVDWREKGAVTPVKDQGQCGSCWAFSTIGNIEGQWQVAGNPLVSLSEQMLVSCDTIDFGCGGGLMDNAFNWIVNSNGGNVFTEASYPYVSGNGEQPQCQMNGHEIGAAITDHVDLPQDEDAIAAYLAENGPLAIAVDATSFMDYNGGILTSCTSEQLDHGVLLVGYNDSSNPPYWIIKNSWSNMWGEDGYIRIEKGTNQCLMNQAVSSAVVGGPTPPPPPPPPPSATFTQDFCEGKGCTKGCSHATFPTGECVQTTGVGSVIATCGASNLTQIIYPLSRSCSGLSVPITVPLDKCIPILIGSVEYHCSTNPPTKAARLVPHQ

As for `Cc1nc(-c2ccccc2F)sc1C(=O)NC/C=C/S(C)(=O)=O`, the IC50 in assay [1] came to 30.2 µM; in the assay on HepG2, 69 µM. In addition, in assay [2], the Ratio worked out at 3.47 M⁻¹ s⁻¹. This compound displayed an inhibition in assay [3] below 40%.
Turning to `CC(C)CC(=O)N1CCC(C(=O)NC/C=C/S(C)(=O)=O)CC1`, the IC50 in assay [1] was above 50 µM; in the assay on HepG2 it was above 150 µM. In addition, the inhibition entry in assay [2] was “inactive”. The same compound came in with an inhibition in assay [3] below 40%.
`COC(=O)/C=C/CNC(=O)c1sc(-c2ccccc2F)nc1C`: the IC50 in assay [1] was 30.3 µM; with HepG2 it was above 150 µM. The Ratio in assay [2] was determined as 18.3 M⁻¹ s⁻¹.
Turning to `COC(=O)/C=C/CNC(=O)c1cc(-c2ccc(C)cc2)on1`, the figures for the IC50 (in assay [1]; in the assay on HepG2) were 43.4 µM and above 150 µM, respectively. In addition, the Ratio in assay [2] was found to be 13.2 M⁻¹ s⁻¹.
Consider `COC(=O)/C=C/CNC(=O)C1CCN(C(=O)CC(C)C)CC1`, for which the IC50 in assay [1] is above 50 µM; with HepG2, above 150 µM. Besides, in assay [2], the inhibition result is “inactive”. In assay [3], this compound had an inhibition below 40%.
In the case of `Cc1ccc(-c2cc(C(=O)NC/C=C/S(C)(=O)=O)no2)cc1`, the values for the concentration for half-maximal inhibition (IC50) (in assay [1]; with HepG2) were 29.5 µM and 76 µM, respectively. For the same compound, in assay [2], the inhibition result is “inactive”. The compound also registered an inhibition in assay [3] below 40%.

The IC50 is the concentration at which inhibition is half-maximal. For orientation: inhibition means the relative decrease from the control value, in per cent.
